Data as given in ChEMBL document CHEMBL1133997, “2,2-Dimethyl-4,5-diaryl-3(2H)furanone derivatives as selective cyclo-oxygenase-2 inhibitors” (Bioorg Med Chem Lett, 2001).

Columns and labels:
[1] = biological target: T1, Prostaglandin G/H synthase 2 (Mus musculus, UniProt Q05769); assay: Ability to inhibit Prostaglandin G/H synthase 2 by using freshly harvested mouse peritoneal macrophages
T1 sequence (Q05769 whole entry): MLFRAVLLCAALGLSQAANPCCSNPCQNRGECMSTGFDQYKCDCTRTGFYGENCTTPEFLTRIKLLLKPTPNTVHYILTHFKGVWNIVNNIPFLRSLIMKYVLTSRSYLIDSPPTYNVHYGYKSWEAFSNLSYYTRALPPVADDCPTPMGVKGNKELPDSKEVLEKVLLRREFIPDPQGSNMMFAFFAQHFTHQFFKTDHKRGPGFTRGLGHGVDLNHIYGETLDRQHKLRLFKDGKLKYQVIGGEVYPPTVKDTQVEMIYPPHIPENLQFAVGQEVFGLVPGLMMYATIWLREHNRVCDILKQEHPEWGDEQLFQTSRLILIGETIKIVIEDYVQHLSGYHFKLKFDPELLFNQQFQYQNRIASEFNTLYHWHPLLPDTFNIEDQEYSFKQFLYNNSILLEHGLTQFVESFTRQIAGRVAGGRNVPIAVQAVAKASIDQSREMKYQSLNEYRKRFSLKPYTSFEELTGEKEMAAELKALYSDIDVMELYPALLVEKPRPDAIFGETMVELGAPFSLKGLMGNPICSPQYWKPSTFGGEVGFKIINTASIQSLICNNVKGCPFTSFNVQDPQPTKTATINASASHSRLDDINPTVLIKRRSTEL

[2] = biological target: T2, Prostaglandin G/H synthase 1 (Mus musculus, UniProt P22437); assay: Ability to inhibit Prostaglandin G/H synthase 1 by using freshly harvested mouse peritoneal macrophages
T2 sequence (P22437 whole entry): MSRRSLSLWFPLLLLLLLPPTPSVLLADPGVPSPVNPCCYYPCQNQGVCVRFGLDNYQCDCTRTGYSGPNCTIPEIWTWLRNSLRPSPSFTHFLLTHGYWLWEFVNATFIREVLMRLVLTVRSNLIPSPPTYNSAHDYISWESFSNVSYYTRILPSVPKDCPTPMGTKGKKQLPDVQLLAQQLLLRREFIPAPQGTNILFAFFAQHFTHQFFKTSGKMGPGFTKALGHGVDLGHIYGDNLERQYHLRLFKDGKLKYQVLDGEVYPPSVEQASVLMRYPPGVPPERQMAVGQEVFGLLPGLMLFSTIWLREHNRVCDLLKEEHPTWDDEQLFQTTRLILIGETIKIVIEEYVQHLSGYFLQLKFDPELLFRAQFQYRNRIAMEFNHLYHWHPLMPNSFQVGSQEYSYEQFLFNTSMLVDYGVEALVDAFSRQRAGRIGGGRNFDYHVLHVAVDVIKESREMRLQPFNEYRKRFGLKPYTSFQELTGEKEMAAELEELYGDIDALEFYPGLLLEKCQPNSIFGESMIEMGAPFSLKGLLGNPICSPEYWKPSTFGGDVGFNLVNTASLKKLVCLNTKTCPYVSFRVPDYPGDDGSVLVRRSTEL

Rattus norvegicus [3] = assay: In vivo inhibitory activity against carrageenan induced paw edema in Sprague-Darley rats after oral administration of the compound; type: functional
Method in brief: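 Sprague–Darley rats were given compound orally at 3 mg/kg body weight. Read-out was percent inhibition of paw edema, using five animals per group.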

Rattus norvegicus [4] = species on record: Rattus norvegicus; assay: Effective dose required for the inhibition of adjuvant arthritis in Sprague-Darley rats; type: functional
Method in brief: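 Adjuvant-induced arthritis in Sprague–Darley rats, with compound dosed daily (mg/kg/day).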

**Q.** How did the IC50 [1] turn out when `Cc1ccccc1C1=C(c2ccc(S(C)(=O)=O)cc2)OC(C)(C)C1=O` was run?
**A.** Its IC50 is 842 nM.

**Q.** What about the IC50 [2] of the same compound?
**A.** The IC50 was 56100 nM.

**Q.** `CC1(C)OC(c2ccc(S(C)(=O)=O)cc2)=C(c2cccc(Cl)c2)C1=O` was tested. Which Inhibition (Rattus norvegicus [3]) did it give?
**A.** The Inhibition was 32%.

**Q.** Which results are given for `CC1(C)OC(c2ccc(S(C)(=O)=O)cc2)=C(c2ccccc2)C1=O`?
**A.** IC50 [1]: 146 nM; IC50 [2]: 8760 nM

**Q.** How did the ED50 (Rattus norvegicus [4]) turn out when `CC1(C)OC(c2ccc(S(C)(=O)=O)cc2)=C(c2cccc(F)c2)C1=O` was run?
**A.** Its ED50 is 0.08 mg/kg/day.

**Q.** Which IC50 [1] does the source give for `CC1(C)OC(c2ccc(S(C)(=O)=O)cc2)=C(c2cc(F)cc(F)c2)C1=O` here?
**A.** Its IC50 is 79.3 nM.

**Q.** What about the ED50 (Rattus norvegicus [4]) of the same compound?
**A.** Its ED50 is 0.03 mg/kg/day.

**Q.** `CC1(C)OC(c2ccc(S(C)(=O)=O)cc2)=C(c2cccc(C(F)(F)F)c2)C1=O` was tested. Which IC50 [1] did it give?
**A.** The IC50 was 122 nM.

**Q.** And the IC50 [2]?
**A.** Its IC50 is 7310 nM.

**Q.** What about the ED50 (Rattus norvegicus [4]) of the same compound?
**A.** Its ED50 is 0.06 mg/kg/day.

**Q.** What does the source list for `Cc1ccc(-c2cc(C(F)(F)F)nn2-c2ccc(S(N)(=O)=O)cc2)cc1` [CELECOXIB]?
**A.** ED50 (Rattus norvegicus [4]): 0.2 mg/kg/day; Inhibition (Rattus norvegicus [3]): 31%

**Q.** Which IC50 [1] does the source give for `CS(=O)(=O)c1ccc(C2=C(c3ccccc3)C(=O)OC2)cc1` [ROFECOXIB] here?
**A.** The IC50 was 191 nM.
